# Test system: Fibroblast
# Assay: Multiplex assay against human fibroblast
# Format: toxicity, cell-based
# Outline: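 With compound added, live cells were imaged on a CQ1 microscope at 37°C and 5% CO2; staining with Hoechst33342, BioTracker Green Microtubule Cytoskeleton Dye, MitoTracker Red and Annexin V Alexa Fluor 680 had been done at seeding. The CellPathfinder machine-learning gating scheme split cells into Hoechst high-intensity objects or normal cells, normal cells into healthy, pyknosed or fragmented nuclei, and pyknosed cells into mitotic or apoptotic. The tubulin, mitochondrial-mass and membrane-permeability phenotypes are per cents of healthy-nucleus cells.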
# [1] = 12 h, 1 µM, compound concentration 1 uM, replicate 1
# [2] = 12 h, 1 µM, compound concentration 1 uM, replicate 2
# [3] = 12 h, 10 µM, compound concentration 10 uM, replicate 1
# [4] = 12 h, 10 µM, compound concentration 10 uM, replicate 2
# [5] = 24 h, 1 µM, compound concentration 1 uM, replicate 1
# [6] = 24 h, 1 µM, compound concentration 1 uM, replicate 2
# [7] = 24 h, 10 µM, compound concentration 10 uM, replicate 1
# [8] = 24 h, 10 µM, compound concentration 10 uM, replicate 2
compound,measurement,setting,value
C=CC(=O)Nc1ccc2[nH]c(=O)n(C3CCN(Cc4ccc(-c5nc6cc[nH]c(=O)c6cc5-c5ccccc5)cc4)CC3)c2c1 [Borussertib],Population Apoptotic (%),[1],64%
same,Population Fragmented Nuclei (%),[1],31%
same,Population Healthy Nuclei (%),[1],51%
same,Population Hoechst High Intensity Objects (%),[1],13%
same,Population Membrane Permeable-Phenotype (%),[1],10%
same,Population Mitochondria Different-Phenotype (%),[1],5%
same,Population Mitotic Cells (%),[1],36%
same,Population Normal (%),[1],86%
same,Population Pyknosed Nuclei (%),[1],17%
same,Population Tubulin-Different-Phenotype (%),[1],4%
same,Total Cell Count,[1],169
same,Population Apoptotic (%),[2],33%
same,Population Fragmented Nuclei (%),[2],63%
same,Population Healthy Nuclei (%),[2],31%
same,Population Hoechst High Intensity Objects (%),[2],30%
same,Population Membrane Permeable-Phenotype (%),[2],11%
same,Population Mitochondria Different-Phenotype (%),[2],0%
same,Population Mitotic Cells (%),[2],66%
same,Population Normal (%),[2],69%
same,Population Pyknosed Nuclei (%),[2],5%
same,Population Tubulin-Different-Phenotype (%),[2],16%
same,Total Cell Count,[2],83
same,Population Apoptotic (%),[3],60%
same,Population Fragmented Nuclei (%),[3],27%
same,Population Healthy Nuclei (%),[3],56%
same,Population Hoechst High Intensity Objects (%),[3],15%
same,Population Membrane Permeable-Phenotype (%),[3],6%
same,Population Mitochondria Different-Phenotype (%),[3],4%
same,Population Mitotic Cells (%),[3],39%
same,Population Normal (%),[3],84%
same,Population Pyknosed Nuclei (%),[3],16%
same,Population Tubulin-Different-Phenotype (%),[3],27%
same,Total Cell Count,[3],304
same,Population Apoptotic (%),[4],44%
same,Population Fragmented Nuclei (%),[4],64%
same,Population Healthy Nuclei (%),[4],22%
same,Population Hoechst High Intensity Objects (%),[4],29%
same,Population Membrane Permeable-Phenotype (%),[4],25%
same,Population Mitochondria Different-Phenotype (%),[4],18%
same,Population Mitotic Cells (%),[4],55%
same,Population Normal (%),[4],71%
same,Population Pyknosed Nuclei (%),[4],12%
same,Population Tubulin-Different-Phenotype (%),[4],68%
same,Total Cell Count,[4],100
same,Population Apoptotic (%),[5],66%
same,Population Fragmented Nuclei (%),[5],29%
same,Population Healthy Nuclei (%),[5],56%
same,Population Hoechst High Intensity Objects (%),[5],13%
same,Population Membrane Permeable-Phenotype (%),[5],4%
same,Population Mitochondria Different-Phenotype (%),[5],2%
same,Population Mitotic Cells (%),[5],33%
same,Population Normal (%),[5],86%
same,Population Pyknosed Nuclei (%),[5],14%
same,Population Tubulin-Different-Phenotype (%),[5],6%
same,Total Cell Count,[5],170
same,Population Apoptotic (%),[6],100%
same,Population Fragmented Nuclei (%),[6],56%
same,Population Healthy Nuclei (%),[6],41%
same,Population Hoechst High Intensity Objects (%),[6],32%
same,Population Membrane Permeable-Phenotype (%),[6],5%
same,Population Mitochondria Different-Phenotype (%),[6],10%
same,Population Mitotic Cells (%),[6],0%
same,Population Normal (%),[6],67%
same,Population Pyknosed Nuclei (%),[6],2%
same,Population Tubulin-Different-Phenotype (%),[6],10%
same,Total Cell Count,[6],68
same,Population Apoptotic (%),[7],55%
same,Population Fragmented Nuclei (%),[7],30%
same,Population Healthy Nuclei (%),[7],56%
same,Population Hoechst High Intensity Objects (%),[7],23%
same,Population Membrane Permeable-Phenotype (%),[7],2%
same,Population Mitochondria Different-Phenotype (%),[7],2%
same,Population Mitotic Cells (%),[7],44%
same,Population Normal (%),[7],76%
same,Population Pyknosed Nuclei (%),[7],13%
same,Population Tubulin-Different-Phenotype (%),[7],22%
same,Total Cell Count,[7],347
same,Population Apoptotic (%),[8],33%
same,Population Fragmented Nuclei (%),[8],55%
same,Population Healthy Nuclei (%),[8],39%
same,Population Hoechst High Intensity Objects (%),[8],40%
same,Population Membrane Permeable-Phenotype (%),[8],4%
same,Population Mitochondria Different-Phenotype (%),[8],8%
same,Population Mitotic Cells (%),[8],66%
same,Population Normal (%),[8],59%
same,Population Pyknosed Nuclei (%),[8],5%
same,Population Tubulin-Different-Phenotype (%),[8],43%
same,Total Cell Count,[8],97
